Calls of active or inactive are those of the source. The rule behind the calls is not given here.
What was measured:
MCF7 [1] = test: Cytotoxicity against human MCF7 cells after 72 hrs by MTT assay; assay type: functional, cell-based; details: MCF7, 72 h
Procedure, shortened: (§1)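 Cells grown in RPMI with 10% heat-inactivated fetal calf serum and exposed to compound for 72 h. Overall growth read by MTT colorimetric assay; IC50 derived from it. Six replicates per condition.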

[2] = Cytotoxicity against human Hs683 cells after 72 hrs by MTT assay; assay type: functional, cell-based; details: Hs 683, 72 h; procedure, shortened: as §1
Cavia porcellus [3] = species: Cavia porcellus; test: Inhibition of guinea pig brain Na+/K+-ATPase-mediated K+-activated-p-nitrophenylphosphatase activity
Procedure, shortened: (§2)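 Purified guinea pig brain or kidney Na+/K+-ATPase preparations; K+-activated p-nitrophenylphosphatase activity = total activity minus basal activity, with basal measured by replacing KCl with 1 mM ouabain. Mean ± SEM of 3 experiments.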

[4] = Selectivity index for human U373 cells over NMRI mouse astrocytes; set-up: species or system U-373MG ATCC
Cavia porcellus [5] = species: Cavia porcellus; test: Uncompetitive inhibition of purified guinea pig kidney Na+/K+-ATPase by double reciprocal plot analysis in presence of ATP
[6] = Growth inhibition of NMRI mouse astrocytes at 30 to 300 uM after 72 hrs by MTT assay; assay type: cell-based, Astrocyte; details: read-out: GI
Procedure, shortened: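 Mouse astrocyte primocultures were plated in uncoated T25 flasks for 72 h, medium was changed and cells grown to confluence. Tested at 0, 30, 60 and 300 µM by MTT colorimetric assay.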

Cavia porcellus [7] = species: Cavia porcellus; test: Inhibition of guinea pig kidney Na+/K+-ATPase at 1 mM preincubated for 10 mins measured after 30 mins relative to control
Cavia porcellus [8] = species: Cavia porcellus; test: Non competitive inhibition of guinea pig brain Na+/K+-ATPase by double reciprocal plot analysis in presence of Na+; assay type: tissue-based
MCF7 [9] = test: Ratio of perillyl alcohol IC50 to compound IC50 for human MCF7 cells; assay type: functional
PC-3 [10] = test: Cytotoxicity against human PC3 cells after 72 hrs by MTT assay; assay type: functional, cell-based; details: PC-3, 72 h; procedure, shortened: as §1
SK-MEL-28 [11] = test: Cytotoxicity against human SK-MEL-28 cells after 72 hrs by MTT assay; assay type: functional, cell-based; details: SK-MEL-28, 72 h; procedure, shortened: as §1
Cavia porcellus [12] = species: Cavia porcellus; test: Non competitive inhibition of guinea pig brain Na+/K+-ATPase by double reciprocal plot analysis in presence of K+; assay type: tissue-based
Cavia porcellus [13] = species: Cavia porcellus; test: Inhibition of ouabain-insensitive Mg++ATPase in guinea pig brain homogenate at 0.1 to 1mM; assay type: tissue-based
Procedure, shortened: (§3)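 Brain and kidney homogenates in 110 mM NaCl, 20 mM KCl, 5 mM MgCl2, 50 mM Tris-HCl pH 7.6 with 5 mM ATP; 10 min preincubation at 37 °C, 30 min reaction. Ouabain-insensitive Mg++ATPase activity measured with 3.6 mM ouabain across 0.1–1.0 mM compound.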

[14] = Inhibition of guinea pig brain Na+/K+-ATPase alpha3 preincubated for 10 mins measured after 30 mins; set-up: species or system Cavia porcellus
[15] = Growth inhibition of NMRI mouse astrocytes after 72 hrs by MTT assay; assay type: cell-based; details: Astrocyte
Cavia porcellus [16] = species: Cavia porcellus; test: Inhibition of guinea pig kidney Na+/K+-ATPase alpha1 preincubated for 10 mins measured after 30 mins relative to POH
SK-MEL-28 [17] = test: Ratio of perillyl alcohol IC50 to compound IC50 for human SK-MEL-28 cells; assay type: functional
Cavia porcellus [18] = species: Cavia porcellus; test: Non competitive inhibition of guinea pig kidney Na+/K+-ATPase by double reciprocal plot analysis in presence of Na+
PC-3 [19] = test: Ratio of perillyl alcohol IC50 to compound IC50 for human PC3 cells; assay type: functional
Cavia porcellus [20] = species: Cavia porcellus; test: Inhibition of guinea pig kidney Na+/K+-ATPase-mediated K+-activated-p-nitrophenylphosphatase activity; procedure, shortened: as §2
[21] = Ratio of perillyl alcohol IC50 to compound IC50 for human U373 cells; assay type: functional, U-373MG ATCC
Hs 683 [22] = test: Cytostatic activity against human Hs683 cells at 40 uM after 48 to 72 hrs by videomicroscopic analysis relative to control; assay type: functional
Procedure, shortened: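 Hs683 glioma cells, untreated or at 40 µM, filmed by computer-assisted phase-contrast videomicroscopy over 72 h, one image every 4 min (1080 images), in triplicate. Growth rate = cell count in last image / first image. GGR index = treated ratio / control ratio.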

Hs 683 [23] = test: Inhibition of RAS oncogene activity in human Hs683 cells 40 uM after 30 seconds by ELISA relative to POH; assay type: cell-based
Hs 683 [24] = test: Ratio of perillyl alcohol IC50 to compound IC50 for human Hs683 cells; assay type: functional
Cavia porcellus [25] = species: Cavia porcellus; test: Inhibition of guinea pig brain Na+/K+-ATPase at 1 mM preincubated for 10 mins measured after 30 mins relative to control
[26] = Cytotoxicity against human U373 cells after 72 hrs by MTT assay; assay type: functional, cell-based, U-373MG ATCC; details: U373 MG; procedure, shortened: as §1
Cavia porcellus [27] = species: Cavia porcellus; test: Inhibition of ouabain-insensitive Mg++ATPase in guinea pig kidney homogenate at 0.1 to 1mM; assay type: tissue-based; procedure, shortened: as §3
A549 [28] = test: Ratio of perillyl alcohol IC50 to compound IC50 for human A549 cells; assay type: functional
[29] = Chemical stability of the compound in water after 72 hrs by mass spectroscopic analysis; assay type: physicochemical; details: buffer
Procedure, shortened: (§4)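 5 mM DMSO stock diluted 100-fold in water or RPMI and held at 37 °C for 72 h. Samples infused into ESI-QTOF MS (positive mode, scan 110–950 m/z) with FA 0.2%-MeOH 50:50 as solvent.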

Cavia porcellus [30] = species: Cavia porcellus; test: Uncompetitive inhibition of purified guinea pig brain Na+/K+-ATPase by double reciprocal plot analysis in presence of ATP; assay type: tissue-based
Hs 683 [31] = test: Selectivity index for NMRI mouse astrocytes over human Hs683 cells
Cavia porcellus [32] = species: Cavia porcellus; test: Non competitive inhibition of guinea pig kidney Na+/K+-ATPase by double reciprocal plot analysis in presence of K+
[33] = Inhibition of Na+/K+-ATPase in guinea pig kidney homogenate preincubated for 10 mins measured after 30 mins; assay type: tissue-based, Cavia porcellus
[34] = Inhibition of Na+/K+-ATPase in guinea pig whole brain homogenate preincubated for 10 mins measured after 30 mins; assay type: tissue-based, Cavia porcellus
A549 [35] = test: Cytotoxicity against human A549 cells after 72 hrs by MTT assay; assay type: functional, cell-based; details: A549, 72 h; procedure, shortened: as §1
[36] = Inhibition of guinea pig brain Na+/K+-ATPase alpha2 preincubated for 10 mins measured after 30 mins; set-up: species or system Cavia porcellus
Hs 683 [37] = test: Inhibition of RAS oncogene activity in human Hs683 cells at 40 uM after 30 seconds by ELISA relative to control; assay type: cell-based
Procedure, shortened: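 Hs683 glioma cells exposed 30 s at 40 µM, lysed on ice for 15 min, 100 µg protein used. Active Ras captured on GST-Raf-RBD glutathione plate, detected with H-Ras primary and HRP secondary antibodies, read by chemiluminescence. Compared with untreated cells.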

[38] = Chemical stability of the compound in RPMI culture medium after 72 hrs by mass spectroscopic analysis; assay type: physicochemical; procedure, shortened: as §4
[39] = Inhibition of guinea pig kidney Na+/K+-ATPase alpha1 preincubated for 10 mins measured after 30 mins; set-up: species or system Cavia porcellus
Hs 683 [40] = test: Inhibition of RAS oncogene activity in human Hs683 cells at 2 mM after 5 to 29 mins by ELISA; assay type: cell-based; details: in the assay text read “5 to 20 mins” for “5 to 29 mins”
Procedure, shortened: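 Hs683 glioma cells treated with 2 mM for 5 and 20 min, lysed, 100 µg protein used. GTP-Ras captured by GST-Raf-RBD and detected with H-Ras antibody, HRP secondary and chemiluminescence.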

## O=C(c1ccccc1)c1sc(N2CCCCC2)nc1Br
MCF7 [1]
  IC50: 35 µM
[2]
  IC50: 38 µM
Cavia porcellus [3]
  inhibition: Active
[4]
  Selectivity Index: >5
Cavia porcellus [5]
  inhibition: Active
[6]
  inhibition at 72 h, up to 300 µM: < 50%
Cavia porcellus [7]
  inhibition: > 50%
Cavia porcellus [8]
  inhibition: Active
MCF7 [9]
  Ratio IC50: 10
PC-3 [10]
  IC50: 62 µM
SK-MEL-28 [11]
  IC50: 91 µM
Cavia porcellus [12]
  inhibition: Active
Cavia porcellus [13]
  inhibition: inactive
[14]
  IC50: 250 µM
[15]
  IC50: > 300 µM
Cavia porcellus [16]
  Ratio: 3
SK-MEL-28 [17]
  Ratio IC50: 10
Cavia porcellus [18]
  inhibition: Active
PC-3 [19]
  Ratio IC50: 10
Cavia porcellus [20]
  inhibition: inactive
[21]
  Ratio IC50: 10
Hs 683 [22]
  Activity: 40%
Hs 683 [23]
  Ratio: 40
Hs 683 [24]
  Ratio IC50: 10
Cavia porcellus [25]
  inhibition: > 50%
[26]
  IC50: 78 µM
Cavia porcellus [27]
  inhibition: inactive
A549 [28]
  Ratio IC50: 10
[29]
  Stability: Unstable
Cavia porcellus [30]
  inhibition: Active
Hs 683 [31]
  Selectivity Index: >5
Cavia porcellus [32]
  inhibition: Active
[33]
  IC50: 550 µM
[34]
  IC50: 350 µM
A549 [35]
  IC50: 48 µM
[36]
  IC50: 250 µM
Hs 683 [37]
  inhibition: > 50%
[38]
  Stability: Unstable
[39]
  IC50: 550 µM

## COC(=O)c1sc2nc(N3CCCCC3)sc2c1C
MCF7 [1]
  IC50: 90 µM
[2]
  IC50: > 100 µM
PC-3 [10]
  IC50: 93 µM
SK-MEL-28 [11]
  IC50: > 100 µM
[26]
  IC50: > 100 µM
A549 [35]
  IC50: > 100 µM

## O=C(c1ccccc1)c1sc(N2CCCCC2)nc1Cl
MCF7 [1]
  IC50: 56 µM
[2]
  IC50: 36 µM
[4]
  Selectivity Index: >5
[6]
  inhibition at 72 h, up to 300 µM: < 50%
MCF7 [9]
  Ratio IC50: 10
PC-3 [10]
  IC50: 69 µM
SK-MEL-28 [11]
  IC50: 91 µM
[15]
  IC50: > 300 µM
SK-MEL-28 [17]
  Ratio IC50: 10
PC-3 [19]
  Ratio IC50: 10
[21]
  Ratio IC50: 10
Hs 683 [22]
  Activity: 40%
Hs 683 [24]
  Ratio IC50: 10
Cavia porcellus [25]
  inhibition: > 50%
[26]
  IC50: 96 µM
A549 [28]
  Ratio IC50: 10
[29]
  Stability: Stable
Hs 683 [31]
  Selectivity Index: >5
A549 [35]
  IC50: 41 µM
[38]
  Stability: Stable

## N#Cc1sc(N2CCCC2)nc1Cl
MCF7 [1]
  IC50: 99 µM
[2]
  IC50: > 100 µM
PC-3 [10]
  IC50: > 100 µM
SK-MEL-28 [11]
  IC50: > 100 µM
[26]
  IC50: > 100 µM
A549 [35]
  IC50: > 100 µM

## O=C(c1ccccc1)c1sc(N2CCCC2)nc1Br
MCF7 [1]
  IC50: 69 µM
[2]
  IC50: > 100 µM
PC-3 [10]
  IC50: > 100 µM
SK-MEL-28 [11]
  IC50: > 100 µM
[26]
  IC50: > 100 µM
A549 [35]
  IC50: 97 µM

## CSc1nc(Cl)c(C(=O)c2ccccc2)s1
MCF7 [1]
  IC50: 91 µM
[2]
  IC50: > 100 µM
PC-3 [10]
  IC50: > 100 µM
SK-MEL-28 [11]
  IC50: > 100 µM
[26]
  IC50: > 100 µM
A549 [35]
  IC50: > 100 µM

## C=C(C)[C@@H]1CC=C(CO)CC1 [PERILLYL ALCOHOL]
MCF7 [1]
  IC50: > 1000 µM
[2]
  IC50: > 1000 µM
PC-3 [10]
  IC50: > 1000 µM
SK-MEL-28 [11]
  IC50: > 1000 µM
Hs 683 [40]
  inhibition: Active
[26]
  IC50: > 1000 µM
A549 [35]
  IC50: > 1000 µM

## O=C(c1ccccc1)c1sc(N2CCCC2)nc1Cl
MCF7 [1]
  IC50: 63 µM
[2]
  IC50: 44 µM
PC-3 [10]
  IC50: > 100 µM
SK-MEL-28 [11]
  IC50: 98 µM
[26]
  IC50: 82 µM
A549 [35]
  IC50: 50 µM

## CSc1nc(Br)c(C(=O)c2ccccc2)s1
MCF7 [1]
  IC50: 67 µM
[2]
  IC50: > 100 µM
PC-3 [10]
  IC50: > 100 µM
SK-MEL-28 [11]
  IC50: > 100 µM
[26]
  IC50: 89 µM
A549 [35]
  IC50: 97 µM
